Measured values from ChEMBL document CHEMBL1129637, “Conformationally defined 6-s-trans-retinoic acid analogs. 3. Structure-activity relationships for nuclear receptor binding, transcriptional activity, and cancer chemopreventive activity” (J Med Chem, 1996).
“And” between values parts separate entries of the source, which are not always exact repeats. Equal values may be shown once.

Legend:
[1] = target: T1, Cellular retinoic acid-binding protein 2 (Mus musculus, UniProt P22935); assay: Inhibition of [3H]ATRA binding to murine Cytoplasmic retinoic acid binding protein (CRABP) type 2
T1 sequence (P22935 whole entry): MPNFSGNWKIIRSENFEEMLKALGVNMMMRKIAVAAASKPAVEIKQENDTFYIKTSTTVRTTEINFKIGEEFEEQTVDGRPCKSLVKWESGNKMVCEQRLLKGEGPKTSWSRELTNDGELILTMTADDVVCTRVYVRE

[2] = target: T2, Retinoic acid receptor RXR-alpha (Mus musculus, UniProt P28700); assay: Inhibition of [3H]-(9Z)-RA binding to mouse Retinoic acid receptor RXR alpha
T2 sequence (P28700 whole entry): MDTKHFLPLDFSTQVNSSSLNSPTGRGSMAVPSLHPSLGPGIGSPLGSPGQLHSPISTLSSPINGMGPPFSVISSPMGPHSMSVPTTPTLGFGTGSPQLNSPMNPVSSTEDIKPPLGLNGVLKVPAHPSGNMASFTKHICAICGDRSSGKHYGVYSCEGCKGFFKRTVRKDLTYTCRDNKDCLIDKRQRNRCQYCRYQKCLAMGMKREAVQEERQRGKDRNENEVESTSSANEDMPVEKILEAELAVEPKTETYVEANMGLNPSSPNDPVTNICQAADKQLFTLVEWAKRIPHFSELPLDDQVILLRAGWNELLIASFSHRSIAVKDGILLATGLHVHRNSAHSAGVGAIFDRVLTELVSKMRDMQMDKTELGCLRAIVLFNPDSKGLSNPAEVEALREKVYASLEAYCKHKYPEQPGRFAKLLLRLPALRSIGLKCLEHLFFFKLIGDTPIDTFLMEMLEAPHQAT

[3] = target: Cellular retinoic acid-binding protein 1 (Gallus gallus) (UniProt P40220); assay: Inhibition of chick skin Cytoplasmic retinoic acid binding protein at 100-fold excess ligand
Sequence of Cellular retinoic acid-binding protein 1 (Gallus gallus) (P40220 whole entry): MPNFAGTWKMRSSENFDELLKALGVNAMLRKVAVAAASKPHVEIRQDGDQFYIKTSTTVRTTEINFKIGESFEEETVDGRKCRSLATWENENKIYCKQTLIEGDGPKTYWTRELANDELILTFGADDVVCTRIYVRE

[4] = Inhibition of [3H]ATRA binding to Cytoplasmic retinoic acid binding protein (CRABP) type 1
[5] = target: T3, Retinoic acid receptor alpha (Mus musculus, UniProt P11416); assay: Inhibition of [3H]ATRA binding to mouse Retinoic acid receptor RAR alpha
T3 sequence (P11416 whole entry): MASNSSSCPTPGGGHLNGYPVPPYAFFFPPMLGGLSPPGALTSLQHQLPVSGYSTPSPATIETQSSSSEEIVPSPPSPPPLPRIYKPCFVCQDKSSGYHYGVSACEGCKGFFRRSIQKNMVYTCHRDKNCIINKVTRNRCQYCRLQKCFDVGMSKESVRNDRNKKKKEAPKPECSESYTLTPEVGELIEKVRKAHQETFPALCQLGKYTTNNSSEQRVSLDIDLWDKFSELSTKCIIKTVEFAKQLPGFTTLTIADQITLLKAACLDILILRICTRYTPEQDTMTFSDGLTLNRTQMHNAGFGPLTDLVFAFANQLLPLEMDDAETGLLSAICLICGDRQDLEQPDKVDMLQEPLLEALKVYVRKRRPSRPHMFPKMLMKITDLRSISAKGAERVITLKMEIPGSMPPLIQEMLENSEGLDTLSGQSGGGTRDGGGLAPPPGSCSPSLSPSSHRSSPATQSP
How it was run: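 Radioligand competition assay for RARα, measuring inhibition of [3H]-(all-E)-RA binding by unlabeled retinoid over a dose series to derive IC50.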

[6] = target: T4, Retinoic acid receptor RXR-alpha (Homo sapiens, UniProt P19793); assay: Inhibition of binding to human Retinoic acid receptor RXR DEF domain
T4 sequence (P19793 whole entry): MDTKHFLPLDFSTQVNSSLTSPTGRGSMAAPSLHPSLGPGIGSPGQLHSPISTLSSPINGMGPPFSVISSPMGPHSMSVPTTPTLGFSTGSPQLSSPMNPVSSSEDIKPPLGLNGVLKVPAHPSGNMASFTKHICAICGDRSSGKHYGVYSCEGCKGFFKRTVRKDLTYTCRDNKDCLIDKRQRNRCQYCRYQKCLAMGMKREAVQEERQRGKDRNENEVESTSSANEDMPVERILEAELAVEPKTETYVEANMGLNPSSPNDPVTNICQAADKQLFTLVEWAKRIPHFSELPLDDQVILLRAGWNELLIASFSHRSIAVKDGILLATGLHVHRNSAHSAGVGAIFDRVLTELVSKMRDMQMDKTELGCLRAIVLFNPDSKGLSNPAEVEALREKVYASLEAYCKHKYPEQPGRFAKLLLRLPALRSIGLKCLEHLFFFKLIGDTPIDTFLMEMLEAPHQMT

[7] = target: T5, Retinoic acid receptor alpha (Mus musculus) (UniProt P11416); assay: Percent inhibition of [3H]ATRA binding to mouse Retinoic acid receptor RAR alpha; design: concentration or dose not given beside the values; details: concentration not given here
T5 sequence (whole entry): T3 sequence (P11416 whole entry)
How it was run: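 RARα was exposed to 1000 nM test retinoid plus 5 nM [3H]-(all-E)-RA. Displacement was compared with a positive control of 1000 nM unlabeled (all-E)-RA and with a no-retinoid control.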

[8] = target: Cellular retinoic acid-binding protein 1 (Mus musculus, UniProt P62965); assay: Inhibition of [3H]ATRA binding to murine Cytoplasmic retinoic acid binding protein (CRABP) type 1
Sequence of Cellular retinoic acid-binding protein 1 (Mus musculus, UniProt P62965) (P62965 whole entry): as the sequence (P40220 whole entry) above, with I68V, S71G, A86P, Y95H, K97T, I101L counted along it

Mus musculus [9] = organism: Mus musculus; assay: Antitumor activity in Mouse Skin Papilloma model; assay type: functional
How it was run: (§1)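 Carcinogen-induced papillomas on mouse dorsal skin, with test retinoid applied 1 h before TPA. Percent papilloma reduction = (1 − mean tumors in retinoid-treated animals / mean tumors in controls) × 100. ED50 came from probit analysis of a dose-response curve. Estimated standard error is 20% of the mean.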

Mus musculus [10] = organism: Mus musculus; assay: Percentage papilloma reduction (81) at 45.9 nmol dose 1 hr prior to TPA; assay type: functional; how it was run: as §1
[11] = target: Cellular retinoic acid-binding protein 1 (Gallus gallus, UniProt P40220); assay: Inhibition of [3H]ATRA binding to chick skin Cytoplasmic retinoic acid binding protein
Sequence of Cellular retinoic acid-binding protein 1 (Gallus gallus, UniProt P40220) (P40220 whole entry): as the sequence (P40220 whole entry) above

Mus musculus [12] = organism: Mus musculus; assay: Antitumor activity in Mouse Skin Papilloma model * Value determined by Dawson et al; assay type: functional

Structure (SMILES)	Kd [1]	IC50 [2] [nM]	inhibition [3] [%]	IC50 [4] [nM]	IC50 [5] [nM]	Kd [6] [nM]	inhibition [7] [%]	Kd [8] [nM]	IC50 [11] [nM]	ED50 (Mus musculus [9])	Reduction (Mus musculus [10]) [%]	ED50 (Mus musculus [12]) [nmol]
CC1=C(C(C)C)/C(=C/C(C)=C/C=C/C(C)=C/C(=O)O)CCC1		> 2000	100		8	> 200	100	1		5 nM	95	
CCC1=C(C(C)C)/C(=C/C(C)=C/C=C/C(C)=CC(=O)O)CCC1										4.7 nmol	81	
CC(=CC(=O)O)/C=C/C=C(C)/C=C/C1=C(C)CCCC1(C)C [ISOTRETINOIN]												64
CC1=C(/C=C/C(C)=C\C=C\C(C)=C\C(=O)O)C(C)(C)CCC1 [ALITRETINOIN]			25				95			2.1 nM	95	
CC(=C\C=C\C(C)=C\C(=O)O)/C=C1/C=CCCC1	13 nM	> 2000	50		600	> 200	55	3	> 10000	> 1000 nM	22	
CC1=C(/C=C/C(C)=C/C=C/C(C)=C/C(=O)O)C(C)(C)CCC1 [TRETINOIN]			100				100			3 nM	95	

Now from value to molecule, other results behind:

Kd [1]	IC50 [2] [nM]	inhibition [3] [%]	IC50 [4] [nM]	IC50 [5] [nM]	Kd [6] [nM]	inhibition [7] [%]	Kd [8] [nM]	IC50 [11] [nM]	Structure (SMILES)	ED50 (Mus musculus [9])	Reduction (Mus musculus [10]) [%]	ED50 (Mus musculus [12]) [nmol]
3 nM and 10 nM	> 2000	45	> 10000	> 2000	> 200	45			C\C(C=C1C=CCCC1)=C/C=C/C(C)=C/C(=O)O			
13 nM	> 2000	90		55	> 200	90	1.2	1300	CC1=C(C)/C(=C/C(C)=C/C=C/C(C)=C/C(=O)O)CCC1	490 nM	32	
	620	43		> 1000	33	37	> 200		CC1=C(C(C)C)/C(=C/C(C)=C\C=C\C(C)=C\C(=O)O)CCC1	> 100 nM	30	
> 200 nM	1000	15			16	42	> 200	> 10000	CCC1=C(C(C)C)/C(=C/C(C)=C\C=C\C(C)=C\C(=O)O)CCC1	> 100 nM	43	
> 200 nM	> 2000	10		> 2000	120	10	> 200	> 10000	CC1=C(C)/C(=C/C(C)=C\C=C\C(C)=C\C(=O)O)CCC1		50	
	> 2000	100				98			CCC1=C(C(C)C)/C(=C/C(C)=C/C=C/C(C)=C/C(=O)O)CCC1	2.5 nM	99	
